PostGolgi yeast = growth inhibition of a yeast mutant, post-Golgi transport screen | hit rate 0.9% among 98,000 | AID 739 | post-Golgi transport phenotypic cell assay | inhibition, % at 10 µM;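 further: yeast cells grown in 1536-well plates; yeast grown about 18 h at 30C before absorbance read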
tolC growth inh = blocks growth of E. coli BW25113 tolC mutant | OD615 | growth inhibition, % at 10 µM (by protocol) | hit rate 2.2% among 65,000;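 active means growth inhibition at or above a cutoff equal to the mean over every tested compound plus 3 SD, cut at about 60% in these data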;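 further: growth measured after 20 h incubation at 37 °C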
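Test system: E. coli BW25113 ΔtolC::kan bacteria; incubation: 37 °C, 20 h exposure; medium: LB broth supplemented with 50 µg/mL kanamycin; read-out basis: percent growth inhibition; signal: A615 absorbance measurement; compound: 10 µM final, single dose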
E coli WT exp = growth inhibitors of E. coli BW25113 wild type; hit rate 0.15% among 98,000; AID 710; OD600 absorbance; growth inhibition, % at 100 µM;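 active means growth inhibition above about 50% at one test dose, limit read from the data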;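 further: growth measured after 20 h incubation at 37 °C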
Cav32 inh = blocks human Cav3.2 T-type calcium channel; Cav3.2-expressing cells, Fluo-4 calcium fluorescence FDSS; active compounds read low; AID 449739; O95180; hit rate 4% among 100,000; B-score at 10 µM;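 active means single-dose well whose peak fluorescence ratio is a statistical outlier from its plate by either plate-standardised score or position-corrected B-score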
PostGolgi ctrl = inhibits growth of the yeast control strain; efflux-deficient yeast background strain, growth absorbance A615, 16 h; inhibition, % at 10 µM; hit rate 5% among 98,000
Numbers without * were called inactive; . = not tested or not shown. Rows were chosen to be rich in hits. Some 8.4% of all compounds tested hit in one or more screens of this group. Unless noted, no stated cut-off is given here; in the data, active means inhibition above about 30%; inactive means the rest.

SMILES | PostGolgi yeast | tolC growth inh | E coli WT exp | Cav32 inh | PostGolgi ctrl
O=C(/C=C/c1ccccc1)N1CCN(Cc2nc3ccccc3c(=O)[nH]2)CC1 | -2 | . | 4 | 0.68 | 7
CCS(=O)(=O)N1CCN(C(=O)c2cc(OC)cc(OC)c2)CC1 | 2 | 8 | -4 | 1.1 | 31*
CCOC(=O)C1=C(C)N(CCCC(=O)O)C(=O)NC1c1cc2ccccc2c2ccccc12 (stereo not drawn) | . | . | . | 0.28 | .
COc1cc(OC)cc(-c2nnc(SCC(=O)N3CCCc4ccccc43)o2)c1 | -5 | 49 | -13 | -4.3* | -9
CC1(CC(=O)N/N=C/c2ccc(OCc3ccc(Cl)cc3Cl)cc2)OCCCO1 | 1 | . | 12 | -0.75 | 42*
Clc1cc(Sc2ccc(Br)cc2)nnc1-c1ccccc1 | -8 | . | -16 | -5.3* | 65*
Cc1ccc(CN=Cc2[nH]c3ccc(Br)c(Cl)c3c2O)cc1 | 4 | . | -3 | -3.1* | 26
Cc1cc(S(=O)(=O)NCCN2CCOCC2)c(C)s1 | -8 | -6 | 3 | 0.65 | 1
CCOC(=O)/C(=C\c1ccc([N+](=O)[O-])o1)NC(=O)c1ccccc1 | 4 | . | 0 | 0.58 | 1
CCOc1ccccc1-c1nc(SCC(=O)O)n[nH]1 | -5 | -4 | 0 | -0.19 | 3
NC1C2CN(c3nc4c(cc3F)c(=O)c(C(=O)O)cn4-c3ccc(F)cc3F)CC12 (stereo not drawn) | -2 | 100* | 97* | -0.73 | 1
N#Cc1c(NC(=O)c2ccc(Cn3cc(Br)cn3)o2)sc2c1CCCCC2 | 2 | . | -18 | -4.1 | 35*
Cc1nn(C(C)(C)C)c(OC(=O)c2ccc3c(c2)OCO3)c1Sc1ccccc1 | -8 | . | -13 | -4.9* | 10
COc1ccc(C2(O)CC3CCC(C2)N3c2nc(C)cc(C)c2C#N)cc1 (stereo not drawn) | 2 | 85* | -11 | 0.18 | 12
Nc1nncn1C(=O)CCCN1C(=O)c2ccccc2C1=O | -1 | 96* | 16 | 0.73 | 6
Cc1cc(NC(=O)CCC(=O)N(Cc2cccs2)C(C(=O)NC2CCCC2)c2ccccc2)no1 (stereo not drawn) | . | . | . | -8.7* | .
C=CCn1c(SCc2nc(N)nc(N(C)C)n2)nnc1-c1cccnc1 | -3 | -17 | -7 | . | 33*
CC1CCc2c(sc3nc(SCc4nc(-c5ccccc5)no4)n(C)c(=O)c23)C1 (stereo not drawn) | . | -8 | . | . | .
Cc1ccc(C(=O)Nc2ccccc2C(=O)NCc2ccco2)cc1S(=O)(=O)N1CCCCC1 | 2 | 28 | -18 | -2.2 | 97*
CCN(CC)c1nc(OC)nc(-n2nnc(C(C)=O)c2C)n1 | -1 | . | 2 | 0.32 | -12
CCOc1ccc(C(=O)NC(=S)N(Cc2ccccc2)Cc2ccccc2)cc1 | -4 | . | -15 | -4.6* | 5
CCCCc1ccc(S(=O)(=O)NCCc2ccncc2)cc1 | -10 | 25 | 12 | -3.6* | 8
Clc1cccc(Cl)c1CO/N=C/c1c(-c2ccccc2)nc2n1CCS2 | -3 | . | -16 | -1.1 | 30*
N#Cc1nc(COc2cccc(Cl)c2)oc1N1CCN(c2ccccc2)CC1 | -6 | . | -17 | -2.4 | 22
Nc1ccc(Oc2ccc3nc(-c4ccccc4)c(-c4ccc([N+](=O)[O-])cc4)nc3c2)cc1 | 37* | . | -15 | 0.062 | 19
SMILES | PostGolgi yeast | tolC growth inh | E coli WT exp | Cav32 inh | PostGolgi ctrl
CC(C)(C)OC(=O)NCCCC[C@H](NC(=O)c1nc[nH]c1C(=O)NC1CCN(C(=O)OC(C)(C)C)CC1)C(=O)OC(C)(C)C | . | . | . | -3.4 | .
Cc1ccc(C)c(NC(=S)NC(NC(=O)/C=C/c2ccccc2)C(Cl)(Cl)Cl)c1 (stereo not drawn) | -4 | . | -9 | -6.9* | -1
Cn1c(NCc2ccco2)nc2c1c(=O)n(Cc1ccc(Cl)c(Cl)c1)c(=O)n2C | 15 | 17 | -2 | . | 49*
O=C(CCn1nc(-c2ccccc2)ccc1=O)N1CCN(c2ccccn2)CC1 | 30 | -4 | -1 | . | -4
CCN1C(=O)CSC1=NC1C2CC3CC(C2)CC1C3 (stereo not drawn) | -5 | 88* | 7 | -0.017 | 12
Cc1ccc(Sc2nc3c(c(=O)[nH]c(=O)n3C)n2CCc2ccccc2)cc1 | -15 | . | 1 | -0.052 | 35*
CCOc1cc(N2CCOCC2)c(OCC)cc1NC(=O)Cc1cccc(OC)c1 | -2 | . | 12 | 1.5 | 3
Cc1c(C(=O)NCC2COc3ccccc3O2)oc2ccc(S(=O)(=O)N3CC(C)CC(C)C3)cc12 (stereo not drawn) | -9 | . | -7 | -3.9* | 9
O=C(NC1CCCCC1)N(Cc1cc2cc3c(cc2[nH]c1=O)OCCO3)C1CCCCC1 | 5 | . | -9 | -2 | -3
CC(C)NC(=O)c1onc(CSc2cccc3ccccc23)c1C(=O)O | -2 | . | -17 | -0.68 | -3
O=C(c1cccs1)N1CCN(S(=O)(=O)N2CCCCC2)CC1 | -2 | -1 | -6 | 0.27 | -1
Cc1occc1-c1nnc(SCC(=O)N(C)C)o1 | -1 | . | 3 | 0.35 | -5
O=C(Cc1ccccc1)NC(NCCc1ccccc1)C(Cl)(Cl)Cl (stereo not drawn) | 5 | . | 2 | -10* | -2
O=C(Nc1ccccc1)N(CCCN1CCOCC1)Cc1ccccc1F | 4 | -8 | 0 | 1.5 | 6
Cc1ccc(C(=O)Nn2c(N)c(S(=O)(=O)c3ccc(C)cc3)c3nc4ccccc4nc32)cc1 | -3 | . | -9 | -5.5* | -1
Cc1ccccc1OCC(=O)N/N=C/c1ccc(Sc2nc3ccccc3s2)o1 | 1 | . | -23 | -6.8* | 12
COCc1nnc(NC(=O)c2ccc(S(=O)(=O)N(C)C3CCCCC3)cc2)o1 | -5 | 95* | 6 | -0.37 | 9
O=c1c2ccccc2nc(SCc2cc(F)cc3c2OCOC3)n1Cc1ccco1 | -5 | -12 | -2 | -6* | 0
Cc1ccccc1Cn1cc(NC(=O)c2noc3c2CC(C(C)(C)C)CC3)cn1 (stereo not drawn) | 4 | -5 | 2 | -2 | 2
CCCCN(CCCC)S(=O)(=O)c1ccc2oc(C(=O)N3CCOCC3)c(C)c2c1 | 0 | 15 | -25 | -4.7* | 15
Cc1nn(C(C)(C)C)c(OC(=O)c2ccc(Br)o2)c1Sc1ccccc1 | -4 | . | -13 | -1.9 | 14
CC1CCCCN1Cc1ccc(-c2nn[nH]n2)cc1 (stereo not drawn) | 1 | -11 | -7 | -0.11 | 45*
O=c1nc2n(c3cc(Cl)c(S(=O)(=O)N4CCOCC4)cc13)CCCCC2 | -3 | -5 | -7 | -2.1 | -2
O=C(COC(=O)c1ccc(Br)o1)NCc1ccco1 | . | -11 | . | 0.6 | .
CCn1c(COc2cccc(C)c2)nnc1SCC(=O)Nc1cccc(C(=O)OC)c1 | -10 | 28 | -14 | -0.45 | 11
CC1=CCC(COC(=O)Nc2ccccc2)CC1 (stereo not drawn) | 1 | 98* | 14 | -2.2 | 31*
Cc1onc(-c2ccccc2)c1C(=O)Nc1cccnc1 | 4 | -17 | -2 | 1.2 | 7
